The test system of one assay is Escherichia coli. In words: Induction of DNA damage in Escherichia coli pBR322 DNA assessed as effect on mobility rate at 5 uM after 1 hr by DNA relaxation assay. Summed up:
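pBR322 plasmid DNA incubated 1 h with compound over 1−10 μM in 5 mM Tris-HCl, 50 mM NaCl, pH 7.2. Samples run on 1.5% agarose gel, stained with 0.5 μg·mL−1 ethidium bromide; conformation and migration rate compared with 1% DMSO plus plasmid (negative control) and ethidium bromide plus plasmid (positive control).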

A further assay concerns T-24. Nature of the assay: Effect on p53 protein expression in human T24 cells at 10 uM after 24 hrs by Western blot analysis. Type of assay: functional, cell-based. Summed up: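 T24 cells (3 × 10^5 per well) grown to 85–95% confluence, then exposed 24 h to 0–10 μM. Whole-cell extracts run on SDS-PAGE and blotted to nitrocellulose. Probed with the indicated antibodies and AP-linked anti-rabbit IgG, with ECL detection. Blots stripped and reprobed for β-actin as loading control.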

Molecules are shown by their SMILES. Calls of active or inactive are those of the source. The calls are words filed in the database; no cut-off is given here.

Take `CC[n+]1c(-c2ccccc2)c2cc(N)ccc2c2ccc(N)cc21`: the outcome with Escherichia coli was Active.
As for `COc1ccc(C2=N[C@H](c3ccc(Cl)cc3)[C@H](c3ccc(Cl)cc3)N2C(=O)N2CCNC(=O)C2)c(OC(C)C)c1`, the result with T-24 was inactive.

The record behind these values is ChEMBL document CHEMBL4017491, “Phthalazino[1,2-b]quinazolinones as p53 Activators: Cell Cycle Arrest, Apoptotic Response and Bak-Bcl-xl Complex Reorganization in Bladder Cancer Cells” (J Med Chem, 2017).
